Calls of active or inactive are those of the source. The calls are words filed in the database; no cut-off is given here.
What was measured:
[1] = tested on: HL-60; assay: Cytotoxicity against human HL60 cells after 24 hrs by dye exclusion assay; conditions: HL-60, 24 h
[2] = tested on: SH-SY5Y; assay: Cytotoxicity against human SH-SY5Y assessed as decrease in ERK2 protein level at 5 uM after 20 hrs by Western blotting; type: functional, cell-based
Outline: (§1)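 SH-SY5Y cells treated 20 h with 5 μM, then harvested. Protein content and phosphorylation status in cell extracts read by Western blotting at 50 μg protein per lane.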

[3] = tested on: SH-SY5Y; assay: Cytotoxicity against human SH-SY5Y assessed as decrease in ERK1 protein level at 5 uM after 20 hrs by Western blotting; type: functional, cell-based
Outline: as §1

[4] = tested on: SH-SY5Y; assay: Cytotoxicity against human SH-SY5Y assessed as decrease in ERK2 phosphorylation at 5 uM after 20 hrs by Western blotting; type: functional, cell-based
Outline: as §1

[5] = tested on: SH-SY5Y; assay: Cytotoxicity against human SH-SY5Y assessed as cell viability at 5 uM after 20 hrs by trypan blue exclusion assay; type: functional; conditions: read-out: Activity
Outline: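 SH-SY5Y cells exposed to 5 μM for 20 h. Viable cell fraction assessed by dye exclusion.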

[6] = tested on: HL-60; assay: Induction of apoptosis in human HL60 cells assessed as caspase 3 activation at 5 uM after 24 hrs by DEVDase activity assay; type: functional, cell-based
Outline: (§2)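 HL60 cells exposed to 5 μM for 4 or 24 h. DEVDase (effector caspase 3/7) activity measured on the DEVD peptide substrate.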

[7] = tested on: HL-60; assay: Induction of apoptosis in human HL60 cells assessed as caspase 3 activation at 5 uM after 4 hrs by DEVDase activity assay; type: functional, cell-based
Outline: as §2

[8] = tested on: SH-SY5Y; assay: Cytotoxicity against human SH-SY5Y assessed as p53 protein accumulation at 5 uM after 20 hrs by Western blotting; type: functional, cell-based
Outline: as §1

[9] = tested on: Calf thymus DNA; assay: Displacement of ethidium bromide from calf thymus DNA by fluorescence assay; type: nucleic-acid assay, Bos taurus; conditions: for Kapp: Bos taurus
Outline: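 Fluorometric intercalator displacement. EC50 is the drug concentration that cuts DNA-bound ethidium fluorescence by 50%, given as the mean of three determinations ± SEM. Apparent binding constant is calculated taking the ethidium binding constant as 10^7 M-1.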

[10] = tested on: SH-SY5Y; assay: Cytotoxicity against human SH-SY5Y assessed as decrease in ERK1 phosphorylation at 5 uM after 20 hrs by Western blotting; type: functional, cell-based
Outline: as §1

[11] = tested on: SK-BR-3; assay: Cytotoxicity against human SKBR3 cells at 10 uM after 72 hrs by MTT assay; type: functional, cell-based
Outline: (§3)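 MTT growth-inhibition assay on SKBR-3 breast cancer and CEM leukemia cells, 72 h exposure over 0.1–10 μM. IC50 is the concentration giving 50% growth inhibition, derived by linear regression and reported as a mean of six experiments. Single-concentration entries are taken at 10 μM, the top of the range.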

[12] = tested on: CCRF-CEM; assay: Cytotoxicity against human CCRF-CEM cells at 10 uM after 72 hrs by MTT assay; type: functional, cell-based
Outline: as §3

[13] = tested on: SK-BR-3; assay: Cytotoxicity against human SKBR3 cells after 72 hrs by MTT assay; type: functional, cell-based; conditions: SK-BR-3, 72 h
Outline: as §3

[14] = tested on: CCRF-CEM; assay: Cytotoxicity against human CCRF-CEM cells after 72 hrs by MTT assay; type: functional, cell-based
Outline: as §3

[15] = biological target: DNA topoisomerase 2-alpha (Homo sapiens) (UniProt P11388); assay: Stimulation of human recombinant topoisomerase 2alpha-mediated SV40 DNA cleavage at 10 uM after 45 mins by PAGE
Chain of DNA topoisomerase 2-alpha (Homo sapiens) (P11388 whole entry): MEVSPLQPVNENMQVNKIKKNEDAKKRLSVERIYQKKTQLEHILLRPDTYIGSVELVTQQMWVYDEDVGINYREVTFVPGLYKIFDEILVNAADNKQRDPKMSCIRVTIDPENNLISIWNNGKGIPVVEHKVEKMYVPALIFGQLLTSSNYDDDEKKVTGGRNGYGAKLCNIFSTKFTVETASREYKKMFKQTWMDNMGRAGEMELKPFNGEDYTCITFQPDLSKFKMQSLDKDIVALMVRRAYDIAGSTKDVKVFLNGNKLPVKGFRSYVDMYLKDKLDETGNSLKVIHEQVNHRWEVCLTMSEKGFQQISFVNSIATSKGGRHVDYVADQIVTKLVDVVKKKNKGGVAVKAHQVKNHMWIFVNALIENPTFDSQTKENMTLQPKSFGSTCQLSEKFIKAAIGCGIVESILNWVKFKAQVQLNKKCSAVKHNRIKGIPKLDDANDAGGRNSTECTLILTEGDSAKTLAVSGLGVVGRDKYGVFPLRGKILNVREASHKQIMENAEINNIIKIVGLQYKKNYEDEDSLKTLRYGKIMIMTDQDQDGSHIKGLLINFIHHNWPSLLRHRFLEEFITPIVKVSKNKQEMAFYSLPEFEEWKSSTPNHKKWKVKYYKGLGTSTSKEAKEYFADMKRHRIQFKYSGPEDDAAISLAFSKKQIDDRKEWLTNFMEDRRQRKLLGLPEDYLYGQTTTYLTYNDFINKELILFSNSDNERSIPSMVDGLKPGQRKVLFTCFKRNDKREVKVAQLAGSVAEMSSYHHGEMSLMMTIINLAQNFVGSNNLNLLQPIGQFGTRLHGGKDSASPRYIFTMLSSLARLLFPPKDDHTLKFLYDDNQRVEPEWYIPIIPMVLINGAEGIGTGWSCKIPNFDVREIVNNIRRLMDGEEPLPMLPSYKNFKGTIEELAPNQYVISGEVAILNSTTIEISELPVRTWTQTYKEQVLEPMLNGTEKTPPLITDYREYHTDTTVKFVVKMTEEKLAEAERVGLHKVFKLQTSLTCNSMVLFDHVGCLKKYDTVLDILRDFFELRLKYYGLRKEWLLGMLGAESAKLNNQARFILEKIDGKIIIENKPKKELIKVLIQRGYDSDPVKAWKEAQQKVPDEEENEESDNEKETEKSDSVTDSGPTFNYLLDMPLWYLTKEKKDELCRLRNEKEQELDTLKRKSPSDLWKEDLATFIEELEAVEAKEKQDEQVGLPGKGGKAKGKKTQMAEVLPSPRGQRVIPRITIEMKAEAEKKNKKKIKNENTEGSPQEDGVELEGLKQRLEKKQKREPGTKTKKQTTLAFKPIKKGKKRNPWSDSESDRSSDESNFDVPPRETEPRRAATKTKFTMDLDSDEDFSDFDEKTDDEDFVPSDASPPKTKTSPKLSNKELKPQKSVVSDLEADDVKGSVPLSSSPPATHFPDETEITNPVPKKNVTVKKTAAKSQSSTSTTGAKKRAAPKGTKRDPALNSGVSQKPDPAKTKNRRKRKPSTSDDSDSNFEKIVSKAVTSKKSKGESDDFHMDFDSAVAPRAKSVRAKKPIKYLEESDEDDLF
Outline: (§4)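 Cleavage assay with recombinant human DNA topoisomerase IIα, using SV40 DNA as substrate, to test for stimulation of DNA cleavage (poison activity).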

[16] = biological target: DNA topoisomerase 2-alpha (Homo sapiens) (UniProt P11388); assay: Stimulation of human recombinant topoisomerase 2alpha-mediated SV40 DNA cleavage at 50 uM after 45 mins by PAGE
Outline: as §4

[17] = tested on: HL-60; assay: Induction of apoptosis in human HL60 cells assessed as caspase 3 activation after 4 hrs by DEVDase activity assay; type: functional, cell-based
Outline: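 HL60 cells treated 4 h at the indicated doses, then collected. Caspase (DEVDase) activity determined.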

[18] = tested on: SH-SY5Y; assay: Induction of apoptosis in human SH-SY5Y cells assessed as caspase 3 activation at 5 uM after 24 hrs by DEVDase activity assay; type: functional, cell-based
Outline: (§5)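 SH-SY5Y neuroblastoma, H9c2 heart and Jurkat T cells treated 24 h with 5 μM. Caspase (DEVDase) activation measured, reported as mean ± SEM of triplicates.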

[19] = tested on: SH-SY5Y; assay: Cytotoxicity against human SH-SY5Y assessed as p53 protein accumulation at 1 uM after 20 hrs by Western blotting; type: functional, cell-based
Outline: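 SH-SY5Y extracts prepared after 20 h incubation at the indicated concentrations. p53 content measured by Western blot, 50 μg protein loaded per point.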

[20] = tested on: SH-SY5Y; assay: Cytotoxicity against human SH-SY5Y after 72 hrs by trypan blue exclusion assay; type: functional, cell-based
Outline: (§6)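 SH-SY5Y neuroblastoma cells incubated with compounds at 1 to 5 μM for the indicated times up to 72 h. Viable cells counted by dye exclusion.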

[21] = tested on: HL-60; assay: Induction of apoptosis in human HL60 cells assessed as decrease in procaspase 3 level at 5 uM after 4 hrs by Western blotting; type: functional, cell-based
Outline: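 HL60 cells incubated 4 h with 5 μM. Extracted proteins analysed by Western blot for the 32 kDa procaspase 3 precursor and its active proteolytic fragment.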

[22] = tested on: SH-SY5Y; assay: Cytotoxicity against human SH-SY5Y assessed as cell survival at 1 uM after 72 hrs by trypan blue exclusion assay; type: functional; conditions: read-out: Survival
Outline: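 SH-SY5Y neuroblastoma cells incubated with compound at 1 to 5 μM for the indicated times, including 24 h and 72 h. Viable cells were then counted by dye exclusion and expressed as cell survival.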

[23] = tested on: Jurkat; assay: Induction of apoptosis in human Jurkat T cells assessed as caspase 3 activation at 5 uM after 24 hrs by DEVDase activity assay; type: functional, cell-based
Outline: as §5

[24] = tested on: SH-SY5Y; assay: Cytotoxicity against human SH-SY5Y at 1 to 5 uM after 72 hrs by trypan blue exclusion assay; type: functional, cell-based
Outline: as §6

[25] = tested on: H9c2; assay: Induction of apoptosis in rat H9c2 cells assessed as caspase 3 activation at 5 uM after 24 hrs by DEVDase activity assay; type: cell-based; conditions: h9c2, 24 h
Outline: as §5

[26] = tested on: SH-SY5Y; assay: Cytotoxicity against human SH-SY5Y at 1 uM after 24 hrs by trypan blue exclusion assay; type: functional, cell-based
Outline: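 SH-SY5Y cells given 1 μM. Viability at 24 h scored by dye exclusion.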

Structure (SMILES): CN(C)CCN1C(=O)c2cccc3cc([N+](=O)[O-])cc(c23)C1=O [MITONAFIDE]
- IC50 [1]: 1600 nM
- Activity [2]: Active
- Activity [3]: Active
- Activity [4]: inactive
- viability at 5 µM [5]: 70%
- Activity [6]: Active
- Activity [7]: Active
- Activity [8]: Active
- EC50 [9]: 11500 nM
- Kapp [9]: 2.2 ×10⁶ /M
- Activity [10]: inactive

Structure (SMILES): COc1ccccc1CNCCCN1C(=O)c2cccc3cccc(c23)C1=O
- Activity [11]: inactive
- Activity [12]: inactive

Structure (SMILES): COc1ccccc1CNCCCCCN1C(=O)c2ccc3c4c(ccc(c24)C1=O)C(=O)N(CCCCCNCc1ccccc1OC)C3=O
- IC50 [13]: 1100 nM
- IC50 [14]: 1100 nM

Structure (SMILES): COc1ccccc1CNCCCCCCCN1C(=O)c2ccc3c4c(ccc(c24)C1=O)C(=O)N(CCCCCCCNCc1ccccc1OC)C3=O
- IC50 [13]: 1700 nM
- IC50 [14]: 2500 nM

Structure (SMILES): COc1ccccc1CNCCCCN1C(=O)c2ccc3c4c(ccc(c24)C1=O)C(=O)N(CCCCNCc1ccccc1OC)C3=O
- IC50 [13]: 700 nM
- IC50 [14]: 800 nM

Structure (SMILES): COc1ccccc1CNCCCCCCN1C(=O)c2cccc3cccc(c23)C1=O
- Activity [11]: inactive
- Activity [12]: inactive

Structure (SMILES): COc1ccccc1CNCCCCCCCCCN1C(=O)c2cccc3cccc(c23)C1=O
- IC50 [13]: 500 nM
- IC50 [14]: 1300 nM
- Activity [15]: inactive
- Activity [16]: inactive

Structure (SMILES): COc1ccccc1CNCCCCCCCCN1C(=O)c2cccc3cccc(c23)C1=O
- IC50 [13]: 1400 nM
- IC50 [14]: 1200 nM

Structure (SMILES): COc1ccccc1CNCCCCCN1C(=O)c2cccc3cccc(c23)C1=O
- Activity [11]: inactive
- Activity [12]: inactive

Structure (SMILES): COc1ccccc1CNCCN1C(=O)c2cccc3cccc(c23)C1=O
- IC50 [13]: 2000 nM
- Activity [15]: inactive
- Activity [16]: inactive
- Activity [12]: inactive

Structure (SMILES): COc1ccccc1CNCCN1C(=O)c2ccc3c4c(ccc(c24)C1=O)C(=O)N(CCNCc1ccccc1OC)C3=O
- Activity [17]: Dose-dependent effect
- IC50 [1]: 900 nM
- IC50 [13]: 700 nM
- Activity [2]: Active
- Activity [3]: Active
- Activity [18]: Active
- Activity [4]: Active
- viability at 5 µM [5]: 70%
- IC50 [14]: 1300 nM
- Activity [19]: Active
- Activity [15]: inactive
- Activity [16]: inactive
- IC50 [20]: 1400 nM
- Activity [6]: Active
- Activity [7]: Active
- Activity [21]: Active
- viability at 1 µM [22]: 60%
- EC50 [9]: 93 nM
- Kapp [9]: 2.72 ×10⁸ /M
- Activity [23]: Active
- Activity [10]: Active
- Activity [24]: Active
- Activity [25]: Active

Structure (SMILES): COc1ccccc1CNCCCCCCCCCN1C(=O)c2ccc3c4c(ccc(c24)C1=O)C(=O)N(CCCCCCCCCNCc1ccccc1OC)C3=O
- IC50 [13]: 400 nM
- IC50 [14]: 1400 nM

Structure (SMILES): COc1ccccc1CNCCCCN1C(=O)c2cccc3cccc(c23)C1=O
- IC50 [13]: 1700 nM
- IC50 [14]: 3200 nM

Structure (SMILES): COc1ccccc1CNCCCCCCCN1C(=O)c2cccc3cccc(c23)C1=O
- Activity [11]: inactive
- Activity [12]: inactive

Structure (SMILES): COc1ccccc1CNCCCN1C(=O)c2ccc3c4c(ccc(c24)C1=O)C(=O)N(CCCNCc1ccccc1OC)C3=O
- Activity [17]: Dose-dependent effect
- IC50 [1]: 1200 nM
- IC50 [13]: 200 nM
- Activity [2]: Active
- Activity [3]: Active
- Activity [4]: Active
- viability at 5 µM [5]: 70%
- IC50 [14]: 400 nM
- Activity [15]: inactive
- Activity [16]: inactive
- IC50 [20]: 1400 nM
- Activity [6]: Active
- Activity [7]: Active
- Activity [21]: Active
- EC50 [9]: 122 nM
- Kapp [9]: 2.07 ×10⁸ /M
- Activity [26]: inactive
- Activity [10]: Active
- Activity [24]: Active

Structure (SMILES): COc1ccccc1CNCCCCCCCCCCN1C(=O)c2cccc3cccc(c23)C1=O
- IC50 [13]: 2000 nM
- IC50 [14]: 8000 nM

Structure (SMILES): COc1ccccc1CNCCCCCCCCCCN1C(=O)c2ccc3c4c(ccc(c24)C1=O)C(=O)N(CCCCCCCCCCNCc1ccccc1OC)C3=O
- IC50 [13]: 200 nM
- IC50 [14]: 700 nM

Structure (SMILES): COc1ccccc1CNCCCCCCN1C(=O)c2ccc3c4c(ccc(c24)C1=O)C(=O)N(CCCCCCNCc1ccccc1OC)C3=O
- IC50 [13]: 1200 nM
- IC50 [14]: 2200 nM

Structure (SMILES): COc1ccccc1CNCCCCCCCCN1C(=O)c2ccc3c4c(ccc(c24)C1=O)C(=O)N(CCCCCCCCNCc1ccccc1OC)C3=O
- IC50 [13]: 1000 nM
- IC50 [14]: 1600 nM
